Rpn11 inh: Rpn11 (PSMD14) deubiquitinase inhibitors, primary screen, biochemical, fluorescence polarization, uHTS. 26S proteasome non-ATPase regulatory subunit 14 (Homo sapiens), O00487. human 26S proteasome, Ub4-pepOG fluorescence polarization; 20S core pre-blocked with epoxomicin. inhibition, % at 20 µM. 0.59% of 360,000 active. AID 588493, 2011;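 active = inhibition at 20 µM, scaled to each plate's controls, above about 33%, limit read from the data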
Target sequence (O00487 whole entry, looked up): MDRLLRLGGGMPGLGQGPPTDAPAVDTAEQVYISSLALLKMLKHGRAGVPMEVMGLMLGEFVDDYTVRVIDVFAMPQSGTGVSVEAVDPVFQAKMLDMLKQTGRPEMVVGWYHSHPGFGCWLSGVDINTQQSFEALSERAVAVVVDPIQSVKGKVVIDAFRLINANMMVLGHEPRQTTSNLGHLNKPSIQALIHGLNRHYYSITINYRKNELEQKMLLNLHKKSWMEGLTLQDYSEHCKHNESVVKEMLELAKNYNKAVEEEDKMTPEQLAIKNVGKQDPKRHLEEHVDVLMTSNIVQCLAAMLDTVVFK
HNF4A DNA FP: change in binding of human HNF4A to DNA, primary screen, biochemical, fluorescence polarization, FITC-DNA; 0.3% of 360,000 active; activity change, % at 10 µM; 1 h; in the data active = activity change above about 30%, passing the limit was not always enough
TPT1 inh: Candida albicans TPT1 enzyme inhibitors, primary screen, biochemical, fluorescence polarization. recombinant caTPT1, FP RNA substrate dephosphorylation. inhibition, % at 5 µM. 0.81% of 300,000 active. AID 1962, 2009;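 active = inhibition above the mean of all tested compounds plus 3 SD, set per screening campaign, cut at about 24% in these data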
NadD inh: inhibitors of S. aureus NadD, primary screen, biochemical, colorimetric, uHTS; Nicotinate-nucleotide adenylyltransferase NadD (Staphylococcus aureus N315); purified NadD enzyme, colorimetric absorbance read-out; inhibition, % at 20 µM; 0.78% of 360,000 active; in the data active = inhibition above about 26%
CSN inh: inhibitors of CSN-mediated cullin deneddylation, primary screen, biochemical, fluorescence polarization, uHTS. COP9 signalosome complex subunit 5 (Homo sapiens), Q92905. inhibition, % at 12.5 µM. Purified CSN, SCF-Nedd8-OG deneddylation. AID 651999, 2013. 0.38% of 360,000 active;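 active = pattern-corrected inhibition above about 35%, with an unprinted fluorescence ratio check between 0.5 and 1.5, limit read from the data, passing the limit was not always enough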
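Assay system: Purified human Csn5 enzyme expressed in HEK293T cells | Amount: Enzyme 0.24 nM | Measured by: Fluorescence polarization readout | Medium: Tris/NaCl/DTT buffer, pH 7.5 | Compound dosing: One concentration, 12.5 µM, 0.25% DMSO | Times: 90 min incubation of compound, enzyme and substrate at room temperature | Control set: no-enzyme wells high, enzyme-with-substrate wells low | Read-out: % inhibition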
PP1 counter: PP1-alpha phosphatase inhibitors, primary screen, counter-screen for PP5 inhibitor project, biochemical, fluorescence, OMFP substrate, single point | Serine/threonine-protein phosphatase PP1-alpha catalytic subunit (Homo sapiens), P62136 | purified PP1alpha | inhibition, % at 6.7 µM | 0.9% of 320,000 active | AID 2235, 2010;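 active = inhibition above the mean inhibition of all tested compounds plus 3 SD, computed separately for each screening campaign, cut at about 15% in these data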
TPT1 inh confirm: Candida albicans TPT1 inhibitors, confirmation, biochemical, fluorescence polarization, triplicate; inhibition, % at 5 µM; recombinant caTPT1, RNase T1 coupled; 74% of 2,400 active; shares compounds with TPT1 inh;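 active = inhibition above the primary screen limit, the mean inhibition of all tested compounds plus 3 SD, cut at about 25% in these data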
RNase T1 counter: RNase T1 inhibitors, counter-screen for TPT1 inhibitor project, biochemical, fluorescence polarization; inhibition, % at 5 µM; RNase T1 cleavage, 1536-well; 83% of 2,400 active; shares compounds with TPT1 inh;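 active = inhibition above the solvent-only control well mean plus 3 SD, limit set per screening run, cut at about 23% in these data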;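 note: inhibitors block cleavage so intact labeled substrate keeps polarization high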
Target sequence (P00651 whole entry, looked up): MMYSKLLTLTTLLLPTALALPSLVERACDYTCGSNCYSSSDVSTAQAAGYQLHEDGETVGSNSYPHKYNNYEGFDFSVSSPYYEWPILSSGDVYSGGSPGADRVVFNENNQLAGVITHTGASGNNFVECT
Numbers stand for hits; n = inactive; x = no result shown. Most compounds without a hit are left out; they make up all but 2.7% or so of the library.

SMILES	Rpn11 inh	HNF4A DNA FP	TPT1 inh	NadD inh	CSN inh	PP1 counter	TPT1 inh confirm	RNase T1 counter
Cc1cc(C)cc(-n2c(O)c(C=Nc3ccc(N4CCOCC4)cc3)c(=O)[nH]c2=S)c1	n	n	35	n	n	n	57	73
O=c1[nH]c(=S)n(C2CC2)c(O)c1/C=N/Nc1cccc2ccccc12	n	n	n	29.7	n	n	x	x
CN1C[C@H]2CON(C)[C@H]2C[C@H]1c1cccc(Br)c1	n	n	x	n	n	x	x	x
Cc1cccc(C(=O)Nc2ccc3c(c2)CC2(C(=O)N(C)C(=O)N(C)C2=O)C2CCCN32)c1 (centres undefined)	n	n	26	n	n	n	36	49
COc1cccc2c1C(=O)c1c(O)c3c(c(O)c1C2=O)CC(O)(C(C)=NO)CC3OC1CC(N)C(O)C(C)O1 (centres undefined)	n	n	x	n	n	x	x	x
O=C1NC(=O)N(c2ccccc2F)C(=O)/C1=C/c1cn(CC(=O)N2CCOCC2)c2ccccc12	x	x	28	x	x	n	n	n
Cc1ccc(N2C(=O)NC(=O)/C(=C/C=C/c3ccco3)C2=O)cc1	n	n	28	n	n	n	35	52
N#CC12CC(=O)N1Cc1cnnn1-c1ccccc12 (centres undefined)	n	n	x	n	n	x	x	x
CCN(CC)c1ccc(N=Cc2c(O)n(-c3ccc(Cl)cc3)c(=O)[nH]c2=O)cc1	x	n	27	n	n	n	58	72
CC12CCC(=O)C=C1CCC1C2CCC2(C)C(O)(C(=O)CO)CCC12O (centres undefined)	n	n	x	n	n	x	x	x
Cc1cccc(OP(N)(N)=O)c1C	n	n	n	n	115.3	n	x	x
CC1CC(C)CN(C(=O)COC(=O)c2cn(C)c3ccccc23)C1 (centres undefined)	n	n	x	n	n	n	x	x
C1=C(c2c[nH]c3ccccc23)CCNC1	x	x	80	x	x	n	50	58
Cc1cccc(C)c1OP(N)(=O)Oc1c(C)cccc1C	n	n	n	n	n	n	x	x
O=C(O)c1cccc2c1NC(c1cccc([N+](=O)[O-])c1)C1CC(Sc3ccccc3[N+](=O)[O-])C(Cl)C21 (centres undefined)	n	n	x	60	n	x	x	x
O=c1[nH]c(=S)n(C2CC2)c(O)c1/C=N/Nc1ccccc1	n	n	n	n	n	n	x	x
COc1ccccc1C(=O)Nc1ccc2c(c1)CC1(C(=O)N(C)C(=O)N(C)C1=O)C1CCCN21 (centres undefined)	n	n	n	n	n	n	x	x
CCOC(=O)c1c(/N=C/C2C(=O)NC(=S)NC2=O)sc2c1CCC2	x	n	113	n	n	n	n	33
O=C(CF)N(O)c1ccc(C=Cc2ccccc2)cc1	n	n	x	n	n	x	x	x
O=C1NC(=S)NC(=O)C1=Cc1ccc(Br)s1	n	n	n	46	n	n	x	x
CN(C)[C@@H]1C(=O)C(C(N)=O)=C(O)[C@@]2(O)C(=O)C3=C(O)c4c(O)cccc4[C@@](C)(O)[C@H]3C[C@@H]12	x	x	n	x	x	29.3	x	x
COP(=O)(/C=C(\Cl)c1ccccc1)/C=C(\Cl)c1ccccc1	n	n	n	n	n	n	x	x
O=C(COc1ccccc1)N1CCN(C2CCCC2)CC1	n	40	n	n	n	n	x	x
CCN(CC)c1ccc(N=Cc2c(O)n(-c3ccc(OC)cc3)c(=O)[nH]c2=O)cc1	n	n	56	n	n	n	n	n
COC(=O)C1=C(c2c(C)noc2C)C[C@@H]2CC[C@H]1N2C(=O)N1CCc2cc(OC)c(OC)cc2C1	n	n	x	n	n	n	x	x
SMILES	Rpn11 inh	HNF4A DNA FP	TPT1 inh	NadD inh	CSN inh	PP1 counter	TPT1 inh confirm	RNase T1 counter
O=c1[nH]c(=S)n(-c2ccccc2F)c(O)c1C=Nc1ccc(N2CCOCC2)cc1	n	n	33	n	n	n	47	60
COc1ccc(CN2C(=O)NC(=O)/C(=C/c3cc(OC)c(OC)c(OC)c3)C2=O)cc1	n	n	n	n	n	n	x	x
CCc1nn(CC(=O)N2CCC3(CC2)OCCO3)c(=O)c2cc3ccccc3n12	n	n	n	n	n	n	x	x
Cn1cccc1/C=C1/C(=O)NC(=O)N(Cc2ccc(F)cc2)C1=O	n	n	n	n	n	n	x	x
O=NN1CCCCC1	n	n	x	n	n	n	x	x
CC(=O)NN1C(=O)c2ccccc2NC1c1cccnc1 (centres undefined)	n	n	n	n	n	n	x	x
CN1C(=O)C(=Cc2ccc(N3CCCCCC3)o2)C(=O)N(C)C1=S	x	n	140	n	n	n	118	122
O=[N+]([O-])c1cccc(C2N3CCCN23)c1 (centres undefined)	n	n	n	n	n	n	x	x
Cc1cccc(N2C(=O)NC(=O)/C(=C\c3cc(C)n(-c4sc5c(c4C#N)CCCC5)c3C)C2=O)c1C	n	n	n	29.1	n	n	x	x
CCCCn1c(=O)c(C=Nc2cc([N+](=O)[O-])ccc2OC)c(O)n(CCCCl)c1=O	n	n	74	n	n	n	53	67
NS(=O)(=O)c1ccc(-c2ccc(C=C3C(=O)NC(=S)NC3=O)o2)cc1	x	x	36	x	x	n	x	x
CN1C(=O)C(=Cc2ccc(N3CCOCC3)o2)C(=O)N(C)C1=O	x	n	136	n	n	n	148	145
O=C(O)Cn1cc(/C=C2\C(=O)NC(=O)N(c3ccc(Br)cc3)C2=O)c2ccccc21	n	n	37	n	n	n	41	51
O=C(c1ccccc1)c1ccccc1N=Cc1c(O)[nH]c(=O)[nH]c1=O	n	n	n	n	n	n	x	x
O=C(c1ccccc1F)N1C[C@H]2C[C@@H](C1)c1cccc(=O)n1C2	n	n	n	n	n	n	x	x
COc1ccc(OCC(=O)N2CCN(C3CCC(c4ccccc4)CC3)CC2)cc1 (centres undefined)	n	n	n	n	n	n	x	x

High-throughput results as filed in PubChem.
